Assay results reported in ChEMBL document CHEMBL1240422, “Design, synthesis and biological evaluation of 3,5-diaryl-isoxazoline/isoxazole-pyrrolobenzodiazepine conjugates as potential anticancer agents” (2010).
Active and inactive are the calls of the source. No cut-off for these calls is given here.

Legend:
UO-31 = test: Anticancer activity against human UO31 cells after 48 hrs by SRB assay; assay type: functional; details: UO-31, 48 h
ACHN = test: Anticancer activity against human ACHN cells after 48 hrs by SRB assay; assay type: functional
OVCAR-8 = test: Anticancer activity against human OVCAR8 cells after 48 hrs by SRB assay; assay type: functional; details: OVCAR-8, 48 h
SK-MEL-2 = test: Anticancer activity against human SK-MEL-2 cells after 48 hrs by SRB assay; assay type: functional; details: SK-MEL-2, 48 h
U-251 = test: Anticancer activity against human U251 cells after 48 hrs by SRB assay; assay type: functional; details: U-251, 48 h
NCI-H23 = test: Anticancer activity against human NCI-H23 cells after 48 hrs by SRB assay; assay type: functional; details: NCI-H23, 48 h
[1] = Anticancer activity against human Hs 578T cells after 48 hrs by SRB assay; assay type: functional
786-0 = test: Anticancer activity against human 786-0 cells after 48 hrs by SRB assay; assay type: functional; details: 786-0, 48 h
SF-539 = test: Anticancer activity against human SF539 cells after 48 hrs by SRB assay; assay type: functional; details: SF-539, 48 h
A-375 = test: Induction of apoptosis in human A375 cells assessed as caspase3 activation at 4 uM after 24 hrs by fluorimetry; assay type: functional, cell-based
Procedure, shortened: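 Caspase-3 activity was measured by a fluorometric assay on lysates of treated and untreated A375 cells.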

OVCAR-5 = test: Anticancer activity against human OVCAR5 cells after 48 hrs by SRB assay; assay type: functional; details: OVCAR-5, 48 h
HOP-92 = test: Anticancer activity against human HOP92 cells after 48 hrs by SRB assay; assay type: functional; details: HOP-92, 48 h
COLO 205 = test: Anticancer activity against human COLO205 cells after 48 hrs by SRB assay; assay type: functional; details: COLO 205, 48 h
Procedure, shortened: (§1)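 Grown in RPMI 1640 with 10% FBS and 2 mM L-glutamine at 37 °C, 5% CO2. Seeded at densities set by doubling time, then preincubated 24 h. Continuous 48 h drug exposure at four concentrations (0.1, 1, 10, 100), triplicate wells. Fixed with cold TCA (final 10%) at 4 °C, 60 min. Stained with 0.4% SRB in 1% acetic acid, eluted with 10 mM Tris base, read at 540/690 nm. Percent growth versus control wells.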

MCF7 = test: Anticancer activity against human MCF7 cells after 48 hrs by SRB assay; assay type: functional; details: MCF7, 48 h; procedure, shortened: as §1
HOP-62 = test: Anticancer activity against human HOP62 cells after 48 hrs by SRB assay; assay type: functional; details: HOP-62, 48 h; procedure, shortened: as §1
KM12 = test: Anticancer activity against human KM12 cells after 48 hrs by SRB assay; assay type: functional; details: KM12, 48 h
MDA-MB-231 = test: Anticancer activity against human MDA-MB-231 cells after 48 hrs by SRB assay; assay type: functional; details: MDA-MB-231, 48 h
TK-10 = test: Anticancer activity against human TK10 cells after 48 hrs by SRB assay; assay type: functional; details: TK-10, 48 h
RPMI-8226 = test: Anticancer activity against human RPMI8226 cells after 48 hrs by SRB assay; assay type: functional; details: RPMI-8226, 48 h
NCI-H460 = test: Anticancer activity against human NCI-H460 cells after 48 hrs by SRB assay; assay type: functional; details: NCI-H460, 48 h
NCI-H322M = test: Anticancer activity against human NCI-H322M cells after 48 hrs by SRB assay; assay type: functional
BT-549 = test: Anticancer activity against human BT549 cells after 48 hrs by SRB assay; assay type: functional; details: BT-549, 48 h
A498 = test: Anticancer activity against human A498 cells after 48 hrs by SRB assay; assay type: functional; details: A498, 48 h

## COc1ccc(C2=NOC(c3cc(OC)c(OC)c(OC)c3)C2)cc1OCCCCOc1cc2c(cc1OC)C(=O)N1CCC[C@H]1C=N2 (stereo partly drawn)
UO-31
  GI50: 0.29 µM
ACHN
  GI50: 0.28 µM
OVCAR-8
  GI50: 0.37 µM
SK-MEL-2
  GI50: 0.23 µM
U-251
  GI50: 0.3 µM
NCI-H23
  GI50: 0.27 µM
[1]
  GI50: 0.16 µM
786-0
  GI50: 0.28 µM
SF-539
  GI50: 0.22 µM
A-375
  Activity: Active
OVCAR-5
  GI50: 0.42 µM
HOP-92
  GI50: 0.31 µM
COLO 205
  GI50: 0.21 µM
MCF7
  GI50: 0.2 µM
HOP-62
  GI50: 0.27 µM
KM12
  GI50: 0.22 µM
MDA-MB-231
  GI50: 0.19 µM
TK-10
  GI50: 0.28 µM
RPMI-8226
  GI50: 0.24 µM
NCI-H460
  GI50: 0.21 µM
NCI-H322M
  GI50: 0.34 µM
BT-549
  GI50: 0.09 µM
A498
  GI50: 0.18 µM
